Assay results: ChEMBL document CHEMBL2176995, “An oral sphingosine 1-phosphate receptor 1 (S1P(1)) antagonist prodrug with efficacy in vivo: discovery, synthesis, and evaluation” (J Med Chem, 2012)
Active and inactive are the calls of the source. The calls are words filed in the database; no cut-off is given here.

Columns and labels:
[1] = tested on: Blood; assay: Drug level in Lewis rat blood assessed as level of (S)-2-{[3'-(4-Chloro-2,5-dimethylphenylsulfonylamino)-3,5-dimethylbiphenyl-4-carbonyl]methylamino}-4-dimethylaminobutyric Acid Hydrochloride at 30 mg/kg, po administered as single dose measured 24 hrs post dose; details: in vivo
[2] = Stability in pH 10 buffer assessed as compound remaining measured after 2 hrs by UPLC; type: physicochemical; details: read-out: Stability
Procedure, shortened: (§1)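 The ester was incubated in buffer at pH 7.4 or pH 10. Remaining ester and the hydrolysed carboxylic acid were followed over time by UPLC, at time points out to 82 h.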

[3] = Stability in pH 7.4 buffer assessed as compound hydrolysis measured after 49 hrs by UPLC; type: physicochemical; details: read-out: Drug degradation
Procedure, shortened: as §1

[4] = Stability in pH 1 buffer by UPLC; type: physicochemical; details: read-out: Stability
[5] = tested on: Rattus norvegicus; assay: Induction of capillary leakage in Lewis rat Evans blue dye lung leakage model at 30 mg/kg, po bid measured 96 hrs after 6 hrs relative to untreated control; type: organism-based; set-up: dose 30 mg/kg, route oral; details: in vivo
Procedure, shortened: (§2)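 Male Lewis rats were gavaged twice daily with vehicle or 30 mg/kg in 30% PEG200/buffer. Evans blue dye (20 mg/2 mL NaCl/kg iv) was given under anesthesia at 5, 23 or 95 h. One hour later the rats were bled, lungs were perfused with saline, dried at 60 °C for 24 h, weighed, and dye was extracted in formamide (24 h, 37 °C). Thoracic fluid volume was also recorded.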

[6] = tested on: Rattus norvegicus; assay: Toxicity in stringent Dark Agouti to Lewis rat heterotopic vascular heart allotransplantation model assessed as incidence of histopathological changes at 30 mg/kg, po bid coadministered with 10 mg/kg, bid sotrastaurin by hematoxylin and eosin staining; type: organism-based; details: in vivo
Procedure, shortened: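 DA hearts grafted into rat recipients. Test agent 30 mg/kg po b.i.d. (in PEG200/water, pH 5 with 0.1 M HCl) plus the PKC inhibitor 10 mg/kg po b.i.d. (in D-glucose/PEG400/water/0.1 M HCl), started 3 days before transplantation. The study ended at rejection or a set end point. Grafts were formalin-fixed and paraffin-embedded, and 3 μm sections were stained with H&E and trichrome. Acute cellular rejection (0–3R), vasculopathy and fibrosis were scored; lungs were also examined.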

[7] = Stability in pH 5 buffer by UPLC; type: physicochemical
[8] = tested on: Rattus norvegicus; assay: Increase in allograft survival in stringent Dark Agouti to Lewis rat heterotopic vascular heart allotransplantation model assessed as improvement in histological changes at 30 mg/kg, po bid coadministered with 0.3 mg/kg, qd everolimus by hematoxylin and eosin staining; type: functional, organism-based
Procedure, shortened: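 DA donor hearts were grafted into Lewis recipients. Treatment started 3 days before transplantation: prodrug 30 mg/kg po b.i.d. (PEG200/water, pH 5) alone or with sotrastaurin 10 mg/kg po b.i.d. or everolimus 0.3 mg/kg po q.d. Grafts were followed to rejection or up to 50 days. Allografts were formalin-fixed, cut at 3 μm, stained with H&E and trichrome, and scored for rejection. Lymphocytes were counted weekly before dosing, and body weight was monitored.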

[9] = tested on: Rattus norvegicus; assay: Increase in allograft survival in stringent Dark Agouti to Lewis rat heterotopic vascular heart allotransplantation model assessed as allograft mean survival time at 30 mg/kg, po bid coadministered with 0.3 mg/kg, qd everolimus (reference value: 6 days); type: functional
[10] = tested on: Rattus norvegicus; assay: Induction of capillary leakage in Lewis rat Evans blue dye lung leakage model assessed as thorax fluid level at 30 mg/kg, po bid measured after 6 hrs relative to untreated control; type: organism-based; set-up: dose 30 mg/kg, route oral; details: in vivo
Procedure, shortened: as §2

COC(=O)[C@H](CCN(C)C)N(C)C(=O)c1c(C)cc(-c2cccc(NS(=O)(=O)c3cc(C)c(Cl)cc3C)c2)cc1C
Drug uptake [1]: 5 ng/mL
remaining at 2 h [2]: 52%
degraded at 49 h [3]: 85%
half-life [4]: > 53 h
fold change (FC) [5]: 2.2
Activity [6]: Non-toxic
Stability [7]: > 53 h
Activity [8]: Active
MST [9]: >50 days
Activity [10]: 1 mL
